This is an account of results in PMC5409837 (Science translational medicine, 2017).

Data set [1] relates to VEGFR2 and PDGFRα phosphorylation. The conditions noted are these: hiPSC-CMs.
Data set [2] relates to INSR and IGF1R phosphorylation. The experiment in a line: Human Phospho-RTK Array in hiPSC-CMs: INSR and IGF1R. Format: cell-based. The following applies: for INSR and IGF1R phosphorylation: 0-1 μM, 72 hours.
Data set [3] concerns hiPSC-CMs. The experiment in a line: Patch clamp electrophysiology. Format: cell-based, human. The following applies: two hour treatment; for action potential duration: clinically-relevant concentrations.
Data set [4] deals with hiPSC-CMs. The experiment in a line: Calcium imaging of hiPSC-CMs. The following applies: 2 hour treatment; for beat rate (calcium imaging) / calcium transient duration: clinically-relevant concentrations. Format: cell-based, human. The gist of the method:
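hiPSC-CMs (day 30–40 post-differentiation) reseeded on Matrigel-coated chamber slides and exposed to test compound for 2 hours; compound stocks in DMSO at 10 mM. Cells loaded with 5 μM Fluo-4 AM plus 0.02% Pluronic F-127 in Tyrode's solution for 15 min at 37°C, then washed. Spontaneous Ca2+ transients recorded at 37°C by confocal single-cell line scan.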

The test system of data set [5] is hiPSC-CMs. The following applies: for LD50: hiPSC-CMs, 72 hour TKI treatment, PrestoBlue cell viability assay.
Data set [6] relates to hiPSC-CMs. Description: High-throughput hiPSC-CM contractility assessment. The format is cell-based, human. The conditions noted are these: for alterations in beating rate relative to LD50: commercially-available healthy control hiPSC-CMs, 72 hour treatment.
Data set [7] can be described thus: Clinical cardiotoxicity in patients. The conditions noted are these: sunitinib first-line, axitinib second-line treatment. Format: in vivo, human.
The next data set concerns hiPSCs. The format is cell-based, human.
A further data set deals with Axl phosphorylation. Description: Human Phospho-RTK Array in hiPSC-CMs: Axl. Format: cell-based. The following applies: 0-1 μM, 72 hours.
In data set [8] the test system is hiPSC-CMs.
The conditions of data set [9]: patients, cited from earlier work.
For data set [10], the system named is hiPSC-CMs. The conditions noted are these: cited from earlier work.
The subject of another data set is hiPSC-CFs. The experiment in a line: TKI cytotoxicity in hiPSC-derived cardiac fibroblasts. Format: cell-based.
In a further data set the test system is hiPSC-ECs. Description: TKI cytotoxicity in hiPSC-derived endothelial cells. The format is cell-based.
A further data set has as its system neuropilin 2 (NRP2). The experiment in a line: Microarray gene expression in hiPSC-CMs after TKI treatment. The format is cell-based, human. The conditions noted are these: 1 μM TKI, 72 hour.
In another data set the test system is VEGFC. The experiment in a line: RNA-sequencing of hiPSC-CMs treated with sorafenib: VEGFC. The conditions noted are these: 5 healthy control hiPSC-CM lines, 1 μM, 72 hours. The format is cell-based, human.
The test system of a further data set is zebrafish heart. The conditions noted are these: cited from earlier work.
Data set [11] has as its system hiPSC-CMs. The format is cell-based. The following applies: for rescue of ponatinib toxicity (hiPSC-CM viability): co-treatment with ponatinib, 72 hours, CellTiter-Glo. A general note: ATP-based viability assays read luminescence as a measure of living cells.
For another data set, the system named is Akt protein network. Description: Human Phospho-Kinase Antibody Array in hiPSC-CMs after IGF1 or insulin. The format is cell-based. The conditions noted are these: 12 hour IGF1 or insulin treatment.
Setting [12] is: quantitative and qualitative viability assays.

Like-named read-outs stand apart in the source and are kept apart here. Where only a bound is given, the exact number is not on record here.

Consider `CNC(=O)c1ccccc1Sc1ccc2c(/C=C/c3ccccn3)n[nH]c2c1` [axitinib], for which, in data set [1] (0-1 μM, 72 hours, sub-cytotoxic concentrations), the “VEGFR2 and PDGFRα phosphorylation” value was “the strongest dual-inhibition”. For the same compound, in data set [2], the “fold enhancement of INSR/IGF1R phosphorylation” value is on record as “two-fold”; the “INSR and IGF1R phosphorylation” value was “increased INSR and IGF1R phosphorylation”. Also, in the data set with hiPSC-CMs [3], the action potential duration entry is listed as “did not alter action potential duration”. The “calcium imaging parameters (transient amplitude, transient duration, beating rate)” value with hiPSC-CMs [4] is recorded as “did not significantly alter parameters such as calcium transient amplitude, transient duration, or beating rate”. In the data set with hiPSC-CMs [5], the “difference in cytotoxicity between TKI-receiving patient hiPSC-CMs and healthy control hiPSC-CM lines” value is listed as “did not observe a significant difference in cytotoxicity”; the “relative cytotoxicity among TKIs in hiPSC-CMs” value was “the least cytotoxic TKI in hiPSC-CMs”. Further, the contraction irregularities entry with hiPSC-CMs [6] (clinically-relevant concentrations) is listed as “Neither DMSO nor axitinib elicited contraction irregularities”. In addition, in [7], the “clinical cardiotoxicity in the two kidney cancer patients” value was “no significant clinical cardiotoxicity”. For the same compound, in the data set on hiPSCs, the “toxicity in undifferentiated hiPSCs” value is recorded as “extremely toxic to hiPSCs”.

On to `COc1cc2nccc(Oc3ccc(NC(=O)C4(C(=O)Nc5ccc(F)cc5)CC4)cc3)c2cc1OC` [cabozantinib], for which the Axl phosphorylation entry in the data set on Axl phosphorylation is “decreased Axl phosphorylation”.

In the case of `COc1cccc2c1C(=O)c1c(O)c3c(c(O)c1C2=O)C[C@@](O)(C(=O)CO)C[C@@H]3O[C@H]1C[C@H](N)[C@H](O)[C@H](C)O1` [doxorubicin], in the data set on hiPSC-CMs [5], the LD50 came to 0.78 µM. Further, the cardiac safety index in the data set with hiPSC-CMs [8] (human, 72 h) is given as ≤ 0.10. In the data set with hiPSCs, the “toxicity in hiPSCs at 0.1 μM” value is reported as “lethal” and the “toxicity in undifferentiated hiPSCs” value is recorded as “substantially enhanced in hiPSCs”.

`C#Cc1cccc(Nc2ncnc3cc(OCCOC)c(OCCOC)cc23)c1` [erlotinib] registered an LD50 in the data set with hiPSC-CMs [5] of 87.60 µM.

Turning to `Cc1ccc(NC(=O)c2ccc(CN3CCN(C)CC3)cc2)cc1Nc1nccc(-c2cccnc2)n1` [imatinib], the “calcium imaging parameters (transient amplitude, transient duration, beating rate)” value in the data set on hiPSC-CMs [4] is recorded as “did not significantly alter parameters such as calcium transient amplitude, transient duration, or beating rate”.

Take `Cc1cn(-c2cc(NC(=O)c3ccc(C)c(Nc4nccc(-c5cccnc5)n4)c3)cc(C(F)(F)F)c2)cn1` [nilotinib]: in the data set with hiPSC-CMs [3], the “cellular beating rate (patch clamp)” value is “decreased cellular beating rate” and the action potential duration result is “significantly prolonged action potential duration”. Moreover, in the data set on hiPSC-CMs [4], the “beat rate (calcium imaging)” value is “decreased beat rate” and the calcium transient duration result is “prolonged calcium transient duration”. In addition, the “alterations in beating rate relative to LD50” value with hiPSC-CMs [6] is “alterations in hiPSC-CM beating rate and other parameters at doses lower than LD50 cytotoxicity values”. Also, the “clinical QT interval prolongation and arrhythmias” value in data set [9] is “cause dangerous QT interval prolongation and arrhythmias clinically”. Moreover, the cardiac safety index in the data set with hiPSC-CMs [8] (human, 72 h) is ≤ 0.10.

As for `Cc1ccc(C(=O)Nc2ccc(CN3CCN(C)CC3)c(C(F)(F)F)c2)cc1C#Cc1cnc2cccnn12` [ponatinib], the “VEGFR2/PDGFR inhibition at nanomolar concentrations” value in data set [1] is reported as “complete VEGFR2/PDGFR inhibition”. In [2], the “fold enhancement of INSR/IGF1R phosphorylation” value was “two-fold”; the “INSR and IGF1R phosphorylation” value was “increased INSR and IGF1R phosphorylation”. This compound had an LD50 in the data set with hiPSC-CMs [5] of 4.3 µM. Further, in the data set with hiPSC-CMs [5] (setting [12]), the “cytotoxicity in all eleven healthy control hiPSC-CM lines” value is recorded as “highly cytotoxic”. Also, the “mitochondrial stress and contraction abnormalities in hiPSC-CMs” value in the data set on hiPSC-CMs [10] was “induce mitochondrial stress and elicit contraction abnormalities in hiPSC-CMs”. In addition, the “relative cytotoxicity in hiPSC-CFs” value with hiPSC-CFs is listed as “the highest cytotoxicities”. Moreover, the “relative cytotoxicity in hiPSC-ECs” value in the data set on hiPSC-ECs is “the most cytotoxic TKIs in hiPSC-ECs”. Besides, the “increase in expression of neuropilin 2” value in the data set with neuropilin 2 (NRP2) is listed as “two-fold”.

As for `CNC(=O)c1cc(Oc2ccc(NC(=O)Nc3ccc(Cl)c(C(F)(F)F)c3)c(F)c2)ccn1` [regorafenib], the “VEGFR2/PDGFR inhibition at nanomolar concentrations” value in data set [1] was “complete VEGFR2/PDGFR inhibition”. Besides, in the data set on hiPSC-CMs [5], the LD50 was found to be 7.1 µM. The “cytotoxicity in all eleven healthy control hiPSC-CM lines” value with hiPSC-CMs [5] (setting [12]) is reported as “highly cytotoxic”. Further, the “relative cytotoxicity in hiPSC-CFs” value with hiPSC-CFs is “the highest cytotoxicities”. The “relative cytotoxicity in hiPSC-ECs” value with hiPSC-ECs was “the most cytotoxic TKIs in hiPSC-ECs”. Moreover, the “increase in expression of neuropilin 2” value in the data set with neuropilin 2 (NRP2) is given as “two-fold”. For the same compound, the cardiac safety index result in the data set with hiPSC-CMs [8] (value from 0-1, 0.10 = threshold for highly cardiotoxic compounds) is “below 0.10”.

Take `CNC(=O)c1cc(Oc2ccc(NC(=O)Nc3ccc(Cl)c(C(F)(F)F)c3)cc2)ccn1` [sorafenib]: in the data set with VEGFC, the VEGFC expression result was “increased expression”. In addition, in the data set on zebrafish heart, the “cardiotoxicity in zebrafish heart” value was “induces cardiomyocyte death and contractility defects in the zebrafish heart”. In the data set with hiPSC-CMs [5], the “cytotoxicity in all eleven healthy control hiPSC-CM lines” value is reported as “highly cytotoxic” and the LD50 was 3.4 µM. Further, the clinical cardiotoxicity entry in [9] (ref Table S2, 20) was “causes ventricular dysfunction and heart failure clinically”. Further, the “increase in expression of neuropilin 2” value in the data set on neuropilin 2 (NRP2) is “two-fold”.

In the case of `CCN(CC)CCNC(=O)c1c(C)[nH]c(/C=C2\C(=O)Nc3ccc(F)cc32)c1C` [sunitinib], the “difference in cytotoxicity between TKI-receiving patient hiPSC-CMs and healthy control hiPSC-CM lines” value in the data set on hiPSC-CMs [5] was “did not observe a significant difference in cytotoxicity”. Moreover, in [7], the “clinical cardiotoxicity in the two kidney cancer patients” value is “no significant clinical cardiotoxicity”.

As to `COc1cc2c(Nc3ccc(Br)cc3F)ncnc2cc1OCC1CCN(C)CC1` [vandetanib], in the data set with hiPSC-CMs [3], the “cellular beating rate (patch clamp)” value is “decreased cellular beating rate” and the action potential duration entry is “significantly prolonged action potential duration”. In the data set with hiPSC-CMs [4], the “beat rate (calcium imaging)” value was “decreased beat rate” and the calcium transient duration entry is given as “prolonged calcium transient duration”. In the data set on hiPSC-CMs [6], the “alterations in beating rate relative to LD50” value is “alterations in hiPSC-CM beating rate and other parameters at doses lower than LD50 cytotoxicity values”. For the same compound, in data set [9], the “clinical QT interval prolongation and arrhythmias” value was “cause dangerous QT interval prolongation and arrhythmias clinically”.

Consider IGF1, for which the “rescue of ponatinib toxicity (hiPSC-CM viability)” value is reported as “cardioprotective effect” in the data set on hiPSC-CMs [11] and “significantly rescued ponatinib toxicity” in the data set with hiPSC-CMs [11] (listed as IGF). For the same compound, the “phosphorylation of Akt protein network” value in the data set with Akt protein network is “enhanced phosphorylation of the anti-apoptotic Akt protein network”.

In the case of insulin, the “rescue of doxorubicin cytotoxicity in hiPSC-CMs” value in the data set on hiPSC-CMs [11] (co-treatment with doxorubicin) is given as “rescued hiPSC-CMs from doxorubicin cytotoxicity”. The “phosphorylation of Akt protein network” value in the data set on Akt protein network is reported as “enhanced phosphorylation of the anti-apoptotic Akt protein network”.
